Data on 167 variants can be found in the RNAGym collection of RNA variant scans (doi:10.1126/science.aae0568).

Fewer inactive variants are shown than the library holds.

Sequences and labels used below:
B1: tRNA (parent)
chain: GUUCCGUUGGCGUAAUGGUAACGCGUCUCCCUCCUAAGGAGAAGACUGCGGGUUCGAGUCCCGUACGGAACG

Variants of B1 are the subject of this data set. The experiment in a line: yeast fitness relative to wild type (ratio to wild type); higher = fitter; tRNA-Arg(CCU), competitive growth, 37 C, YPD. In short, it runs like this: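 Genotype frequency changes were the basis for Darwinian fitness relative to wild type. The frequencies came from 100-nucleotide paired-end sequencing of gene amplicons from the start population and each end population of pooled yeast strains with tRNA-Arg(CCU) gene variants at the native locus. Competition ran in YPD at 37°C for 24 hours in six replicates, genotypes needed ≥ 100 starting reads, and estimates < 0.5 were set to 0.5.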
On to A20U C34U C46U G51A C66U, for which the yeast fitness was no more than 0.5.

Turning to A20U U28C A69C, the yeast fitness is 0.699.

In the case of A21C C22A C60U, the yeast fitness is no more than 0.5.

For A20U G50A C60G, the yeast fitness is no more than 0.5.

Consider A20G C33G G56A, for which the yeast fitness is 0.639.

For the variant A20G G63A A70G, the yeast fitness stood at 0.634.

For A20U C27A A40C C46A, the yeast fitness is no more than 0.5.

As to A21C C24G G68C, the yeast fitness is no more than 0.5.

A20U G44A C60A: the yeast fitness is no more than 0.5.

As for A21C A42U G52A C60A A69G, the yeast fitness was no more than 0.5.

Take A21C C27A C33U: the yeast fitness amounted to 0.906.

Regarding A20U A37G C66A A69U, the yeast fitness was no more than 0.5.

On to A20U C34U G41A, for which the yeast fitness was no more than 0.5.

For A20U A21U C33G U35G G50U G68A, the yeast fitness was 0.637.

Take A20U G44C C60A: the yeast fitness came out at 0.617.

Regarding A20U C22U C33A C66A, the yeast fitness was no more than 0.5.

A20U C34A C62U: the yeast fitness amounted to 0.542.

Consider A20G U28A C30G U59C, for which the yeast fitness was no more than 0.5.

Consider A20G U26A G63A, for which the yeast fitness is 0.613.

As to A21C C24G A37U C55U, the yeast fitness was no more than 0.5.

A20U A42G A65G: the yeast fitness worked out at 0.689.

In the case of A20G C49A, the yeast fitness amounted to 0.655.

A21C C22G A70C: the yeast fitness is no more than 0.5.

With A20U C22G C60A, the yeast fitness is no more than 0.5.

Regarding A20G U32A A43C U53G, the yeast fitness is 0.607.

Consider A20G G50A U59C, for which the yeast fitness was 0.571.

A20U C29G U47C C49G G63C: the yeast fitness was no more than 0.5.

On to A20U A42C, for which the yeast fitness came to 0.648.

Take A20U U28G C30U U32G C34G: the yeast fitness is no more than 0.5.

Turning to A20U C34A, the yeast fitness is 0.7.

As for A20U C34U, the yeast fitness is 0.652.

As to A20U C34G, the yeast fitness was 0.68.

Take A20U A40G A42G G50A: the yeast fitness was no more than 0.5.

Turning to A20G U32G G58C C61A A65U, the yeast fitness is no more than 0.5.

Consider A20U C31G A69C, for which the yeast fitness is no more than 0.5.

For A20U A43U C49A G68A, the yeast fitness was no more than 0.5.

Consider A20G C60A C61G, for which the yeast fitness is no more than 0.5.

As for A20G C34G C55G U59C C60U G67U, the yeast fitness is no more than 0.5.

Turning to A20U C34G G48C, the yeast fitness came out at 0.53.

Turning to A20U G25A C49G, the yeast fitness came out at 0.619.

For A20U C30A G52A A65U, the yeast fitness is no more than 0.5.

For the variant A20U C30A A40C, the yeast fitness was no more than 0.5.

On to A20G C60A, for which the yeast fitness stood at 0.751.

Turning to A20U C46U, the yeast fitness is 0.995.

Consider A20U A43G G58A, for which the yeast fitness turned out to be 0.91.

Take A20G U59A A70C: the yeast fitness was determined as 0.646.

In the case of A20G C66A, the yeast fitness came to 0.635.

Turning to A20U C29U A57G A65G, the yeast fitness is no more than 0.5.

For the variant A20U C24G C49G, the yeast fitness is no more than 0.5.

As for A20U C66U A70U, the yeast fitness came to 0.646.

On to A21C A43G G58A, for which the yeast fitness turned out to be 0.892.

Consider A21C A43G G58C, for which the yeast fitness is no more than 0.5.

For the variant A20U G38C C46A, the yeast fitness is no more than 0.5.

Take A20G G68A: the yeast fitness was 0.917.

Consider A20U C22G U47C, for which the yeast fitness is no more than 0.5.

With A20U U54A, the yeast fitness came out at 0.699.

For the variant A20U U35A C46G C49U, the yeast fitness was no more than 0.5.

As for A20U C27U U32C G52C, the yeast fitness was no more than 0.5.

On to A20U U26C C30A U47A A65U, for which the yeast fitness is no more than 0.5.

Regarding A20U G67A A70G, the yeast fitness is 0.882.

With A20U G23A C66U, the yeast fitness is 0.55.

For the variant A20G U26C, the yeast fitness is 0.984.

Take A20G C34G G41C: the yeast fitness was no more than 0.5.

Turning to A20G U35C A70U, the yeast fitness was determined as 0.629.

On to A20U G41C G51C C62G, for which the yeast fitness was found to be 0.735.

A20G C60A U64A C66U: the yeast fitness is no more than 0.5.

In the case of A20U U28C A40U C62G, the yeast fitness came out at 0.533.

Regarding A20U G25A C27G G67A, the yeast fitness is 0.542.

Consider A20U G38C C49A, for which the yeast fitness was no more than 0.5.

For the variant A21C A70C, the yeast fitness amounted to 0.798.

Consider A20U A43G A70U, for which the yeast fitness was found to be 0.661.

For A20G C34G U47C, the yeast fitness was no more than 0.5.

Regarding A20U C34A C55G C66A, the yeast fitness is 0.561.

For A20G G51C, the yeast fitness was found to be 0.581.

On to A20G G25C, for which the yeast fitness is 0.985.

As to A20G G25A, the yeast fitness amounted to 0.904.

With A20U C49G, the yeast fitness is 0.752.

As for A20G G56C, the yeast fitness is 0.61.

Take A21C A57G: the yeast fitness amounted to 0.708.

Take A21C A57C: the yeast fitness amounted to 0.548.

On to A20G U53C, for which the yeast fitness came out at 0.682.

In the case of A20U A43C U54C, the yeast fitness is no more than 0.5.

Turning to A21C C24A A65C, the yeast fitness is no more than 0.5.

A21C A45C C49U C55G G56C: the yeast fitness is no more than 0.5.

As for A20U A45U, the yeast fitness is 0.777.

As to A20U C27G C46G C49U, the yeast fitness was no more than 0.5.

Take A20U A37U C55U: the yeast fitness was no more than 0.5.

Turning to A20U A21U C31G C55A C66U, the yeast fitness is no more than 0.5.

As to A20U C24U A43G U59A, the yeast fitness was no more than 0.5.

A20U C27U C61G: the yeast fitness was 0.647.

For A20U A45G G50A G52A, the yeast fitness is 0.602.

Take A20U C27G C30G A36C A70U: the yeast fitness was no more than 0.5.

Turning to A20U U28A C33U, the yeast fitness is no more than 0.5.

As for A20U U47A U53C, the yeast fitness worked out at 0.532.

For the variant A20U C31U G56A C61U, the yeast fitness is no more than 0.5.

Consider A20U U32G U35A C62U A69C, for which the yeast fitness is no more than 0.5.

As for A21C A36G G67C, the yeast fitness was no more than 0.5.

Take A20G G23C: the yeast fitness worked out at 0.727.

As for A20G G23A, the yeast fitness stood at 0.89.

For the variant A20G G23C C31U C46G, the yeast fitness is 0.526.

On to A20G G38C A70U, for which the yeast fitness was 0.57.

For A20G C33G G56A A65C, the yeast fitness is no more than 0.5.

Turning to A20G G38A, the yeast fitness turned out to be 0.912.

In the case of A20U G52A, the yeast fitness came to 0.759.

A20U C62U U64G: the yeast fitness was 0.603.

A21C A42U G44C U53C: the yeast fitness is no more than 0.5.

Regarding A20U C24A A57C, the yeast fitness is no more than 0.5.

Consider A20U G67C, for which the yeast fitness is 0.732.

Take A20U G67A: the yeast fitness amounted to 0.657.

Consider A20U U28G U32G C34G C66U, for which the yeast fitness is no more than 0.5.

Consider A20G C33U, for which the yeast fitness is 0.798.

Consider A20U A42U U59A, for which the yeast fitness was 0.59.

With A20U C27G C29A A57G A65G, the yeast fitness is no more than 0.5.

A20G U53C C55A: the yeast fitness is no more than 0.5.

Consider A20U C24G G63A A65U, for which the yeast fitness was no more than 0.5.

On to A20U C34A G38A U59A, for which the yeast fitness was no more than 0.5.

For A20U G25A A69U, the yeast fitness worked out at 0.838.

A20G U28A: the yeast fitness amounted to 0.807.

For A20G U28G, the yeast fitness came to 0.86.

As for A20U U28C C30U A43G, the yeast fitness was no more than 0.5.

In the case of A20U A40U U59A, the yeast fitness was no more than 0.5.

Regarding A20U C27G C49A, the yeast fitness was no more than 0.5.

For A20G U35G A65U, the yeast fitness is no more than 0.5.

For A20U C31A G41A, the yeast fitness was no more than 0.5.

As to A20G G56C A70U, the yeast fitness is 0.859.

With A20U A36G G67C A69C, the yeast fitness was no more than 0.5.

For the variant A20U G50A A57U C60G A65U, the yeast fitness amounted to 0.531.

As to A20U U28G U32G C34G, the yeast fitness was 0.513.

Take A20U C27G C29A: the yeast fitness is no more than 0.5.

Consider A20U G39C, for which the yeast fitness was determined as 0.81.

For the variant A20U U26C, the yeast fitness amounted to 0.89.

For the variant A20G G44A U54C, the yeast fitness turned out to be 0.712.

For the variant A20G G38C A40C, the yeast fitness came to 0.662.

Take A20G C34G A43U C66U: the yeast fitness is 0.546.

As to A21C C22U C31U C33U G48C, the yeast fitness was no more than 0.5.

A21C A43G C60G A65G: the yeast fitness is no more than 0.5.

For A20G G67A A69U, the yeast fitness came to 0.516.

Take A20U C22U C24U: the yeast fitness was no more than 0.5.

As to A20U, the yeast fitness worked out at 0.986.

A20G C31U A42U C46U U59G A65U: the yeast fitness is no more than 0.5.

As to A20G C33U C61G G68C, the yeast fitness was no more than 0.5.

Regarding A20G U35C G63A A70U, the yeast fitness was no more than 0.5.

With A20U U47A A70C, the yeast fitness came out at 0.536.

Take A21C A40U: the yeast fitness was found to be 0.807.

For the variant A21C A40G, the yeast fitness is 0.818.

Consider A20U C62G, for which the yeast fitness is 0.682.

With A20G G67A, the yeast fitness amounted to 0.95.

Take A20G C34A G58A: the yeast fitness turned out to be 0.622.

As to A20U A43U C49A G58C, the yeast fitness worked out at 0.535.

Take A20U C61U C66U: the yeast fitness is 0.559.

Turning to A21C C22G G38C G51C, the yeast fitness is no more than 0.5.

For A20U C31U A57U, the yeast fitness worked out at 0.567.

On to A20G G44A C62U, for which the yeast fitness stood at 0.628.

For A20U C34U G58C, the yeast fitness was no more than 0.5.

For the variant A20G G38A C46U A70U, the yeast fitness stood at 0.594.

Consider A21C C24U A37C G39A C49G A69C, for which the yeast fitness is no more than 0.5.

Take A20U C29U C30G C34A U35A G48C: the yeast fitness was no more than 0.5.

For A20U U26A C55U, the yeast fitness was 0.747.

As for A20U C30G, the yeast fitness came to 0.61.

With A20G G23C G50A, the yeast fitness is no more than 0.5.

On to A20U C22G A40G, for which the yeast fitness was determined as 0.745.

With A20U A37U, the yeast fitness was found to be 0.811.

Consider A20U C31U C62U, for which the yeast fitness was 0.826.

For A20G G41C, the yeast fitness worked out at 1.01.

In the case of A20G G41A, the yeast fitness was determined as 1.2.

In the case of A20U A21G C29G C49G G63C, the yeast fitness was no more than 0.5.

With A20U C31U G38C, the yeast fitness is 0.553.
